We go through 59 molecules from PubChem BioAssay AID588696 (Southern Research Specialized Biocontainment Screening …, 2011).

pIC50: −log10 of the molar value. Activity calls are given as the source filed them.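 Rule for the calls: active = inhibition of 30% or more at any tested concentration; inactive = the rest.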

This assay deals with Aspartyl aminopeptidase (Homo sapiens) (UniProt Q9ULA0). The assay can be described thus: human M18 aspartyl aminopeptidase inhibitors, dose response, counter-screen for PfM18AAP inhibitor project, biochemical, QFRET fluorogenic readout, recombinant enzyme (AID 588696). Particulars: recombinant hM18AAP, H-Glu-NHMec fluorogenic cleavage. An outline of the steps: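 Assay system: Recombinant human hM18AAP enzyme | Quantity: 5 µg/mL enzyme | Also added: 0.1 mM H-Glu-NHMec substrate | Dosing: Twofold dilution series of compound, top dose 100 µM | Schedule: 90 min reaction, room temperature | Measured by: Fluorescence at 370/460 nm | Read-out: % inhibition and fitted IC50 | Control set: no-enzyme background wells as low-signal control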

The pIC50 is the negative decadic logarithm of the IC50, by convention in mol/L.

Take `O=C(O)CCCCNc1c2ccccc2nc2ccccc12`: under “at 50 µM (top of the series)”, the inhibition result is “inactive”. Still for that read-out and setting: the entry for `O=C(O)CCCNc1c2ccccc2nc2ccccc12` is “inactive”. `COc1ccc(CCCNc2c3ccccc3nc3ccccc23)cc1OC`: the inhibition result (at 100 µM (top of the series)) was “inactive”. Regarding `Oc1ccc(CCNC2CCN(Cc3ccccc3)CC2)cc1O`, the inhibition result (at 100 µM (top of the series)) was “inactive”.

In the case of `COc1ccc(CCNc2ccnc3ccccc23)cc1OC`, the inhibition result (at 50 µM (top of the series)) was “inactive”. In the case of `COc1ccc(CC(=O)O)cc1OC`, where the note is “at 100 µM (top of the series)”, the inhibition entry is “inactive”.

For the molecule `COc1ccc(CCN2CCc3ccccc3C2)cc1OC`, the inhibition entry (at 100 µM (top of the series)) is “inactive”. As to `Nc1cc(C(=O)c2ccccc2)ccc1O`, the pIC50 was 4.36. In the case of `CN(CCc1ccc(O)c(O)c1)c1ccnc2ccccc12`, the pIC50 is 4.51.

Turning to `COc1ccc(CCNc2ccncc2)cc1OC`, where the note is “at 100 µM (top of the series)”, the inhibition entry is “inactive”. For the molecule `COc1ccc(CCNc2ccc3ccccc3c2)cc1OC`, under “at 100 µM (top of the series)”, the inhibition result was “inactive”.

Take `Cc1c(-c2ccccc2)[nH]c(-c2ccc(O)c(O)c2)[n+]1O`: the pIC50 is 4.14. For the molecule `Oc1ccc(CCNc2c3c(nc4ccccc24)CCCC3)cc1O`, the inhibition result (at 50 µM (top of the series)) is “inactive”. Take `COc1ccc(CCNC2CCN(C)CC2)cc1OC`: the inhibition entry (at 100 µM (top of the series)) is “inactive”. `COc1ccc(CCNC2CCN(Cc3ccccc3)CC2)cc1OC`: for the setting “at 100 µM (top of the series)”, the inhibition result was “inactive”.

Regarding `CCC(C)c1ccc(N)c(O)c1` (centres undefined), the pIC50 was 4.35.

On to `COc1ccc(-c2csc(-c3ccccc3)n2)cc1OC`, for which the inhibition result (at 100 µM (top of the series)) is “inactive”.

For `COc1ccc(CCNc2c3c(nc4ccccc24)CCCC3)cc1OC`, the inhibition result (at 100 µM (top of the series)) was “inactive”. Regarding `Cc1nc(NCCc2ccc(O)c(O)c2)c2c3c(sc2n1)CCC3`, the pIC50 is 4.28. In the case of `COc1ccc(CCNc2c3ccccc3nc3ccccc23)cc1OC`, the inhibition entry (at 100 µM (top of the series)) was “inactive”. Turning to `COc1ccc2c(c1)C(=O)C(N)CC2` (centres undefined), the pIC50 was 4.00. In the case of `O=C1c2ccc3c4c(ccc(c24)C(=O)N1O)CC3`, the pIC50 was 4.05. On to `Cc1ccc(-c2nc(-c3ccc(O)c(O)c3)cs2)cc1`, for which the pIC50 is 4.58. Consider `NCCNc1c2ccccc2nc2ccccc12`, for which, where the note is “at 100 µM (top of the series)”, the inhibition entry was “inactive”. Same read-out and setting: the entry for `COc1cccc(CCNc2c3ccccc3nc3ccccc23)c1` is “inactive”; for `COc1ccc(CCNc2cccc3ccccc23)cc1OC` it is “inactive”; for `COc1ccc(CCNc2cncc3ccccc23)cc1OC` it is “inactive”. Consider `Oc1ccc(CCCNc2c3ccccc3nc3ccccc23)cc1O`, for which, where the note is “at 100 µM (top of the series)”, the inhibition result is “inactive”. Regarding `Oc1ccc(-c2csc(Cc3cc4ccccc4[nH]3)n2)cc1O`, the pIC50 is 4.56.

On to `COc1ccc(CCN(C)CCc2ccccc2)cc1OC`, for which the inhibition result (at 100 µM (top of the series)) is “inactive”.

With `COc1ccc(-c2nc(-c3ccccc3)c(-c3ccccc3)[nH]2)cc1OC`, for the setting “at 100 µM (top of the series)”, the inhibition entry was “inactive”. Still for that read-out and setting: the entry for `COc1ccc(CCN(C)c2ccnc3ccccc23)cc1OC` is “inactive”. On to `O=C(c1ccco1)N1CCN(Cc2cc(=O)c(O)co2)CC1`, for which the inhibition entry (at 100 µM (top of the series)) is “inactive”. Consider `COc1ccc(CCC(=O)O)cc1OC`, for which, under “at 100 µM (top of the series)”, the inhibition result is “inactive”.

Consider `COc1cccc(-c2nc(-c3ccc(OC)c(OC)c3)cs2)c1`, for which the inhibition result (at 100 µM (top of the series)) is “inactive”. For `O=S1(=O)c2ccccc2-c2cc(-c3nc(-c4ccc(O)c(O)c4)[nH]c3-c3ccccc3)ccc21`, the pIC50 is 4.34. In the case of `O=c1cc(CN2CCN(Cc3ccccc3)CC2)c2ccc(O)c(O)c2o1`, the inhibition entry (at 100 µM (top of the series)) was “inactive”. As for `Oc1ccc(CCNc2cccc3ccccc23)cc1O`, the pIC50 was 4.52.

For the molecule `Oc1ccc(CCNc2ccc3ccccc3c2)cc1O`, the pIC50 is 4.47.

Turning to `CCC(C)C(=O)Nc1ccccc1O` (centres undefined), the inhibition result (at 100 µM (top of the series)) was “inactive”. Regarding `CN(CCc1ccc(O)c(O)c1)c1ccncc1`, the inhibition result (at 100 µM (top of the series)) was “inactive”. As to `O=c1ccc2cc(O)c(O)cc2o1`, where the note is “at 50 µM (top of the series)”, the inhibition entry was “inactive”. Take `COc1ccc(CCN2CCN(C)CC2)cc1OC`: the inhibition entry (at 100 µM (top of the series)) is “inactive”. For the molecule `O=C1OCCN1CCc1nc(-c2ccc(O)c(O)c2)cs1`, the pIC50 is 4.34. Turning to `COc1ccc(-c2csc(-c3ccccc3OC)n2)cc1OC`, where the note is “at 100 µM (top of the series)”, the inhibition entry was “inactive”. In the case of `Oc1ccc(CCNC(c2ccccc2)c2ccccc2)cc1O`, the pIC50 is 4.38. Same read-out and setting: for `Oc1ccc(CCNc2cncc3ccccc23)cc1O` the value was 4.27. For the molecule `Cc1c(O)c(=O)ccn1CCNc1c2ccccc2nc2ccccc12`, the inhibition result (at 100 µM (top of the series)) is “inactive”. Still for that read-out and setting: for `COc1ccc(CNc2c3ccccc3nc3ccccc23)cc1OC` the value was “inactive”. As for `Oc1ccc(CCNc2c3ccccc3nc3ccccc23)cc1`, the inhibition result (at 100 µM (top of the series)) is “inactive”. With `CCC(C)C(=O)Nc1ccccc1N` (centres undefined), the inhibition entry (at 100 µM (top of the series)) is “inactive”.

On to `NCc1cc2c3c(c(=O)oc2c(O)c1O)CCC3`, for which the inhibition entry (at 100 µM (top of the series)) is “inactive”. In the case of `CC(C)(C)C(=O)OCc1nc(-c2ccc(O)c(O)c2)cs1`, the pIC50 was 4.48. `Oc1ccc(CCN2CCc3ccccc3C2)cc1O`: the inhibition entry (at 100 µM (top of the series)) is “inactive”. For `Cc1c(OCc2ccccc2)c(=O)ccn1CCNc1c2ccccc2nc2ccccc12`, for the setting “at 100 µM (top of the series)”, the inhibition entry is “inactive”. As to `CCOc1cccc(-c2nc(-c3ccc(O)c(O)c3)cs2)c1`, the pIC50 is 4.67. In the case of `O=C(c1ccco1)N1CCN(Cc2cc(=O)c(O)c[nH]2)CC1`, the inhibition result (at 100 µM (top of the series)) was “inactive”.

Turning to `O=c1cc(CO)oc(CN2CCCCC2)c1O`, the inhibition entry (at 100 µM (top of the series)) is “inactive”. As to `COc1ccc(CCN(C)c2ccncc2)cc1OC`, for the setting “at 100 µM (top of the series)”, the inhibition entry was “inactive”.
